Measurements from PMC6500964 (Cancer Science, 2019).
Entries after “also recorded” stand apart in the source; their conditions may differ. Like-named read-outs stand apart in the source and are kept apart here.

Experiments:
[1] = system: TE‐11 cells; assay: WST‐8 cell proliferation assay; assay type: cell-based, human; conditions: for reduced the proliferation of TE‐11 cells by (average ± SD): compared with vehicle‐treated control cells
Summary of the method: (§1)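 Human ESCC cells, obtained from the Tohoku University or Riken cell banks and authenticated, were seeded at 1‐5 × 10³ cells per well and cultured overnight. They were then exposed for 48 h to the GLUT1-inhibitor test compound (prepared in DMSO), cisplatin, or both, with DMSO-only wells as control. Surviving cells were read by WST‐8 absorbance at 450 nm. Results are mean ± SD of n = 3 replicates, compared by Student's t‐test.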

[2] = system: TE‐8 cells; conditions: read-out: cisplatin IC50 value, low GLUT1 expression, ref GSE36133 and the Genomics of Drug Sensitivity in Cancer; cited from earlier work
[3] = system: TE‐11 cells; conditions: read-out: cisplatin IC50 value, high GLUT1 expression, ref GSE36133 and the Genomics of Drug Sensitivity in Cancer; cited from earlier work
[4] = system: TE‐8 cells; assay: WST‐8 cell proliferation assay; assay type: cell-based, human; conditions: for reduced the proliferation of TE‐8 cells by (average ± SD): compared with vehicle‐treated control cells
Summary of the method: as §1

[5] = system: GLUT1; conditions: cited from earlier work
[6] = system: GLUT1; conditions: cited from earlier work; remark: listed apart in the source
[7] = system: human lung cancer xenografts; conditions: nude mouse, daily intraperitoneal injection of 10 mg/kg for 10 weeks; cited from earlier work

Compound: N.N.[Cl][Pt][Cl] [cisplatin]
- reduced the proliferation of TE‐11 cells by (average ± SD) ([1]; 0.5 μmol/L cisplatin, 48 h): 46.0% ± 6.5%
- effect of very low doses of cisplatin on proliferation ([1]; 0.2 and 0.4 μg/mL cisplatin, 48 h, TE11 cells transfected with GLUT1‐specific siRNA): strong inhibitory effect
- IC50 [2]: 10.1 µM
- IC50 [3]: 20.4 µM
- reduced the proliferation of TE‐8 cells by (average ± SD) ([4]; 0.5 μmol/L cisplatin, 48 h): 79.9% ± 2.3%

Compound: Oc1ccc(/C=C/c2cc(O)cc(O)c2)cc1 [resveratrol]
- efficacy in vitro ([5]; 50 μmol/L): shown efficacy in vitro

Compound: Cc1c(NC(=O)c2cc(C(N)=O)nc3cc(F)ccc23)c(C(F)(F)F)nn1Cc1ccc(C#N)cc1 [BAY‐876]
- reduced the proliferation of TE‐11 cells by (average ± SD) ([1]; 0.025 nmol/L BAY‐876, 48 h): 51.0% ± 8.2%
- inhibition of proliferation of TE‐11 cells ([1]; 0.1 nmol/L BAY‐876, 48 h): almost complete inhibition; also recorded: strong anti–proliferative effect
- selectivity and affinity for GLUT1 [6]: high selectivity and affinity
- reduced the proliferation of TE‐8 cells by (average ± SD) ([4]; 0.025 nmol/L BAY‐876, 48 h): 59.9% ± 4.9%
- inhibition of proliferation of TE‐8 cells ([4]; 0.1 nmol/L BAY‐876, 48 h): almost complete inhibition; also recorded: strong anti–proliferative effect

Compound: O=C(O)C(=O)CBr [3‐bromopyruvate]
- proliferation of TE‐11 cells ([1]; 50 μmol/L, data not shown): inhibits the proliferation
- proliferation of TE‐8 cells ([4]; 50 μmol/L, data not shown): inhibits the proliferation

Compound: O=C(Oc1cccc(F)c1OC(=O)c1cccc(O)c1)c1cccc(O)c1 [WZB117]
- efficacy in vitro ([5]; 30 μmol/L): shown efficacy in vitro
- blood glucose effect [7]: hyperglycemia
- lymphocyte and platelet counts [7]: aberrant lymphocyte and platelet counts
- reduction in the volume of human lung cancer xenografts [7]: > 70%
